# Reference: paper PMC10582670 (Clinical and Translational Science, 2023)
# “And” between values parts separate entries of the source, which are not always exact repeats. Equal entries are not always repeated.
# Assays:
# [1] = Plasma pharmacokinetics after single and multiple oral doses; format: in vivo, human; conditions: for AUC / concentration at 24 h / Cmax / Tmax / Vd/F / half-life: human, plasma, oral; for AUC: AUC0-τ; for Cmax: C max; for Vd/F: V z/F
# Summary of the method: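 Healthy adults received once-daily oral doses of 50 or 100 mg (8 active: 2 placebo) for up to 14 days, in the morning after an overnight fast of at least 8 h. Plasma was sampled after the first dose through 16 h, predose on days 2, 4 and 7, and through 72 h after the day-14 dose. Concentrations were measured by LC-MS/MS (LLOQ 0.0500 ng/mL). Parameters came from noncompartmental analysis: accumulation ratios day 14 versus day 1, CL/F as dose/AUC0-inf. Values given as geometric mean (geometric CV%).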
# Food effect on plasma PK = format: in vivo, human
# Summary of the method: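 The same healthy subjects from the 75-mg fasted single-dose cohort, after a washout of at least five half-lives, fasted 8 h, ate a high-fat breakfast within 20 min and received a single oral 75 mg dose or placebo 30 min after breakfast began. Plasma was sampled predose, through 72 h and on day 7. Concentrations were measured by LC-MS/MS (LLOQ 0.0500 ng/mL). Relative bioavailability versus fasted dosing was based on AUC and Cmax.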
# [2] = system: RIP1 pathway activation (CCL4 release in human whole blood); assay: Ex vivo TBZ stimulation assay of whole blood for CCL4 secretion; format: cell-based
# Summary of the method: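 Whole blood from healthy volunteers in the single- and multiple-ascending-dose stages, collected across the dosing periods, stimulated ex vivo to activate the RIP1-mediated necroptosis pathway; secreted CCL4 measured. Inhibition derived by normalising CCL4 levels to each subject's baseline, then adjusting to the maximum inhibition and SD per cohort. Placebo subjects were sampled in parallel.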
# [3] = system: RIP1 pathway activation (CCL4 release in human whole blood); assay: PK-PD modeling; format: cell-based
# Summary of the method: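 CCL4 inhibition from the ex vivo stimulated whole-blood assay was related to GDC-8264 plasma concentrations measured in the same volunteers by PK-PD modelling. The model estimated the IC50 and the maximal target inhibition.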
# [4] = MAD both doses, comparable between day 1 and day 14
# [5] = MAD 50 mg q.d., n=5, geometric mean (geometric CV%)
# [6] = MAD 100 mg q.d., n=7, geometric mean (geometric CV%)
# [7] = 50 mg, MAD 50 mg q.d., Day 1, n=5, geometric mean (geometric CV%)
# [8] = 50 mg, MAD 50 mg q.d., Day 14, n=5, geometric mean (geometric CV%)
# [9] = 100 mg, MAD 100 mg q.d., Day 1, n=7, geometric mean (geometric CV%)
# [10] = 100 mg, MAD 100 mg q.d., Day 14, n=7, geometric mean (geometric CV%)
structure (smiles),measurement,setting,value
O=C(c1nc2n(n1)[C@H](c1ccccc1)C[C@@H]2F)C1CC1 [GDC‐8264],CL/F,"[1]; MAD 50 mg q.d., Day 14, n=5, geometric mean (geometric CV%)",4.96 (14.1) L/h
same,ARAUC (accumulation ratio based on AUC0-τ of day 14 versus day 1),[1]; [5],1.39 (4.8)
same,ARCmax (accumulation ratio based on C max of day 14 versus day 1),[1]; [5],1.37 (18.3)
same,CL/F,"[1]; MAD 100 mg q.d., Day 14, n=7, geometric mean (geometric CV%)",4.72 (15.2) L/h
same,ARAUC (accumulation ratio based on AUC0-τ of day 14 versus day 1),[1]; [6],1.31 (17.7)
same,ARCmax (accumulation ratio based on C max of day 14 versus day 1),[1]; [6],1.41 (27.3)
same,day on which steady-state trough concentrations were observed,"[1]; MAD, daily doses",4 days
same,CL/F,"[1]; SAD 5 mg single oral dose, fasted, n=6, geometric mean (geometric CV%)",4.71 (10.0) L/h
same,CL/F,"[1]; SAD 25 mg single oral dose, fasted, n=6, geometric mean (geometric CV%)",5.08 (30.3) L/h
same,CL/F,"[1]; SAD 75 mg single oral dose, fasted, n=5, geometric mean (geometric CV%)",5.70 (19.0) L/h
same,CL/F,"[1]; SAD 75 mg single oral dose, high fat meal, n=5, geometric mean (geometric CV%)",5.79 (23.2) L/h
same,CL/F,"[1]; SAD 150 mg single oral dose, fasted, n=5, geometric mean (geometric CV%)",5.40 (18.4) L/h
same,CL/F,"[1]; SAD 225 mg single oral dose, fasted, n=6, geometric mean (geometric CV%)",4.81 (6.7) L/h
same,AUC,[1]; [7],7270 ng·h/mL
same,AUC,[1]; [8],10100 ng·h/mL
same,concentration at 24 h,"[1]; 50 mg, C24, MAD 50 mg q.d., Day 1, n=5, geometric mean (geometric CV%)",151 ng/mL
same,Cmax,[1]; [7],610 ng/mL
same,Cmax,[1]; [8],836 ng/mL
same,Tmax,"[1]; 50 mg, T max, MAD 50 mg q.d., Day 1, n=5, median (range)",3 h
same,Tmax,"[1]; 50 mg, T max, MAD 50 mg q.d., Day 14, n=5, median (range)",2.5 h
same,Vd/F,[1]; [8],80.3 L
same,half-life,"[1]; 50 mg, t 1/2, MAD 50 mg q.d., Day 14, n=5, geometric mean (geometric CV%)",11.2 h
same,AUC,[1]; [9],16200 ng·h/mL
same,AUC,[1]; [10],21200 ng·h/mL
same,concentration at 24 h,"[1]; 100 mg, C24, MAD 100 mg q.d., Day 1, n=7, geometric mean (geometric CV%)",342 ng/mL
same,Cmax,[1]; [9],1180 ng/mL
same,Cmax,[1]; [10],1660 ng/mL
same,Tmax,"[1]; 100 mg, T max, MAD 100 mg q.d., Day 1, n=7, median (range)",3 h
same,Tmax,"[1]; 100 mg, T max, MAD 100 mg q.d., Day 14, n=7, median (range)",2.5 h
same,Vd/F,[1]; [10],77.4 L
same,half-life,"[1]; 100 mg, t 1/2, MAD 100 mg q.d., Day 14, n=7, geometric mean (geometric CV%)",11.4 h
same,half-life,"[1]; mean half-life, tablet formulation",11 to 13 h
same,half-life,"[1]; mean terminal half-life, range of means across single doses",10 to 13 h
same,Tmax,"[1]; median T max, SAD 5- and 25-mg doses (suspension formulation)",1.3 to 1.9 h
same,Tmax,"[1]; median T max, SAD 75-225-mg doses (tablet formulation)",3 to 4 h
same,Tmax,"[1]; median T max, overall, as summarised in the discussion",2.5 to 4 h
same,accumulation ratio [AR],"[1]; multiple dosing q.d. up to 14 days, steady state",~ 1.4 and 1.3–1.4
same,effect of a high-fat meal on the PKs,Food effect on plasma PK; 75 mg single dose,no significant effect
same,delay of median T max after a high-fat meal,"Food effect on plasma PK; 75 mg, compared to the fasted state",1 h
same,timepoint through which >90% inhibition of CCL4 was sustained,[2]; SAD 5- and 25-mg cohorts,≥ 48 h
same,timepoint through which >90% inhibition of CCL4 was sustained,"[2]; SAD 75-, 150-, and 225-mg cohorts",≥ 72 h
same,levels of CCL4,"[2]; SAD 150-mg cohort, 144-h timepoint",comparable to the placebo cohort
same,group mean inhibition of CCL4 production,"[2]; SAD 225-mg cohort, 144 h, mean ± SD, placebo 17% ± 3%",49% ± 9%
same,inhibition of CCL4,"[2]; all SAD cohorts (5-225 mg), 1.5 h postdose",greater than 90%
same,IC50,"[3]; Homo sapiens, read-out: half-maximal inhibitory concentration (IC50) for the inhibition of CCL4 release",0.58 ng/mL
same,maximal inhibition of the target,[3]; estimated by PK-PD (Emax) modeling,99.4%
same,Geometric mean CLr0-τ,[4],~ 0.008 L/h
